# Measured values reported in article PMC4928098 (NeuroImage, 2016).
# Read-outs that look alike come from different tables or passages of the source.
# Columns and labels:
# MRP1 (ABCC1) = MRP1 (ABCC1) (Homo sapiens, UniProt P33527); type: cell-based; details: for Percent Inhibition (%) of the fluorescent substrate: Mrp1, calcein-AM efflux, human cancer cells
# Outline: (§1)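 Human cancer cells overexpressing a transporter, plus parental cells, were analysed by flow cytometry for efflux of a fluorescent probe: rhodamine-123 for P-gp, mitoxantrone for BCRP, calcein-AM for MRP1. Conditions were untreated parental cells, expressing cells with a transporter-specific inhibitor, expressing cells with test compound at 20 or 50 µM, and untreated expressing cells. Fluorescence was recorded on 10,000 cells and expressed as percent inhibition.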
# P-gp [1] = biological target: P-gp (Mus musculus, UniProt P21447); experiment: Ex vivo brain to plasma ratio of parent radioligand in P-gp knockout mice; details: P-gp KO mice, 30 min after iv injection, n=3
# Outline: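 Wild-type, P-gp KO, BCRP KO and P-gp/BCRP KO mice (n=3 per group, 25.3 ± 1.2 g) were anesthetised with 1.5% isoflurane in oxygen. Radioligand (166 ± 49 µCi; 826 ± 205 mCi/µmol) was given iv via tail-vein cannula. At 30 min, blood was taken by cardiac puncture and brain excised. Parent was quantified by reversed-phase radio-HPLC with γ-counting. Brain/plasma parent ratios were compared across groups (mean ± SEM).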
# P-gp [2] = biological target: P-gp (Homo sapiens, UniProt P08183); experiment: Human PET imaging at baseline and during tariquidar infusion; type: in vivo
# P-gp (Homo sapiens, UniProt P08183), sequence (P08183 whole entry, the tested form may be a part): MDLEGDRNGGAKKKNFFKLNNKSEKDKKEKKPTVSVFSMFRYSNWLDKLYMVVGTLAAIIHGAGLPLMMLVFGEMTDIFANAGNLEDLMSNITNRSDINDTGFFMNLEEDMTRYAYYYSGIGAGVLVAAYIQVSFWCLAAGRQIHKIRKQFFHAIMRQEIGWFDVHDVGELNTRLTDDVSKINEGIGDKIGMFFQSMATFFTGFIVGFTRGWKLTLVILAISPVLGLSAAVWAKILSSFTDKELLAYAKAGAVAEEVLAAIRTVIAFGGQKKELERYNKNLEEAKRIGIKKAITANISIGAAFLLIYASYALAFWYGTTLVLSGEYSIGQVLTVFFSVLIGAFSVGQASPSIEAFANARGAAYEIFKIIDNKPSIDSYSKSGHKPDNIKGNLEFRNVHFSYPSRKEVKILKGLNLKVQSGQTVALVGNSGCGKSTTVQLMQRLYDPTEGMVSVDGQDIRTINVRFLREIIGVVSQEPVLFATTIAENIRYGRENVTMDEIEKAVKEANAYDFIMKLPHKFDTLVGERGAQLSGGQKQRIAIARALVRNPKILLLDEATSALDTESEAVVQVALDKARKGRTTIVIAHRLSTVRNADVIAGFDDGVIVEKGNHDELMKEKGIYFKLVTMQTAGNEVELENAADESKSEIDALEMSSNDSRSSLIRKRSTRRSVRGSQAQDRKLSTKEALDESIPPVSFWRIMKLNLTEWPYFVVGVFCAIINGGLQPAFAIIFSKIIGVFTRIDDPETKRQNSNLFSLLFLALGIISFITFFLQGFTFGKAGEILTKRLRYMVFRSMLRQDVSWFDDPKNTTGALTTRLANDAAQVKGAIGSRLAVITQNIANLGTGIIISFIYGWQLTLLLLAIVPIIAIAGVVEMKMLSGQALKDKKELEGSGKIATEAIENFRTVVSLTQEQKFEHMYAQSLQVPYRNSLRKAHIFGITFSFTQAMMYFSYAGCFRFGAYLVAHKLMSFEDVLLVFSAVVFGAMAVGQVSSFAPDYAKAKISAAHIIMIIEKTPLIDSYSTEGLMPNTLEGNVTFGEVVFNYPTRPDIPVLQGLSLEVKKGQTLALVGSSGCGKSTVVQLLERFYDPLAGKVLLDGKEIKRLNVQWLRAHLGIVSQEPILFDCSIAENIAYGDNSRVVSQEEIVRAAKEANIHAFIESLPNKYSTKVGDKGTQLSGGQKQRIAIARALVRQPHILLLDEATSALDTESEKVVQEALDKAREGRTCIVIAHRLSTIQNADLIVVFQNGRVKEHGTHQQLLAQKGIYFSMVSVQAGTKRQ
# Outline: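 Radioligand was given as a 376 ± 8 MBq bolus, followed by a 2-h dynamic PET with arterial sampling and HPLC metabolite separation. VT came from a three-tissue model including the acid metabolite, in six central regions. Paired one-tailed t-test.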
# [3] = humans, ref Ryu et al., 2007, cited from earlier work
# P-gp (ABCB1) = P-gp (ABCB1) (Homo sapiens, UniProt P08183); type: cell-based; details: for Percent Inhibition (%) of the fluorescent substrate: P-gp, rhodamine-123 efflux, human cancer cells
# P-gp (ABCB1), sequence (P08183 whole entry): as the sequence (P08183 whole entry, the tested form may be a part) above
# Outline: as §1
# BCRP (ABCG2) = biological target: T1, BCRP (ABCG2) (Homo sapiens, UniProt Q9UNQ0); type: cell-based; details: for Percent Inhibition (%) of the fluorescent substrate: BCRP, mitoxantrone efflux, human cancer cells
# T1 sequence (Q9UNQ0 1-655): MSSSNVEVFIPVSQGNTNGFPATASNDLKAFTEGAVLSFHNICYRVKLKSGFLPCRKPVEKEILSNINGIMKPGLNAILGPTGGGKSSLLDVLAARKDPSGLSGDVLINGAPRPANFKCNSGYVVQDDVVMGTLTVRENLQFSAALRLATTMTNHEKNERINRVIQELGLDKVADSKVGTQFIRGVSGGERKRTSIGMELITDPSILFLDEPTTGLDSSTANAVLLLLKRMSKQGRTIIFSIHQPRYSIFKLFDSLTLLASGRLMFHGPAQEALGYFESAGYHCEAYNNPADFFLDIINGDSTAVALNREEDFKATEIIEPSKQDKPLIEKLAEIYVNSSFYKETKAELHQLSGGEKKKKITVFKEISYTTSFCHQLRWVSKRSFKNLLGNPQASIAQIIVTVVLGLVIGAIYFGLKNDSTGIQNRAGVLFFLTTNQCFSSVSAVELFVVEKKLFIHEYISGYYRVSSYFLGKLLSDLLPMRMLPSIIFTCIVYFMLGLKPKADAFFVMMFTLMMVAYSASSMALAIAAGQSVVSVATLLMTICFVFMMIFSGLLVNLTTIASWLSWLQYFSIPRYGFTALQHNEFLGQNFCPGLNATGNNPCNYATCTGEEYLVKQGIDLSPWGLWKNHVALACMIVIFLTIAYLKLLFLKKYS
# Outline: as §1
# P-gp [4] = details: rats pretreated with tariquidar; ref Choi et al., 2016; cited from earlier work
# MRP1 (ABCC1), sequence (P33527 whole entry): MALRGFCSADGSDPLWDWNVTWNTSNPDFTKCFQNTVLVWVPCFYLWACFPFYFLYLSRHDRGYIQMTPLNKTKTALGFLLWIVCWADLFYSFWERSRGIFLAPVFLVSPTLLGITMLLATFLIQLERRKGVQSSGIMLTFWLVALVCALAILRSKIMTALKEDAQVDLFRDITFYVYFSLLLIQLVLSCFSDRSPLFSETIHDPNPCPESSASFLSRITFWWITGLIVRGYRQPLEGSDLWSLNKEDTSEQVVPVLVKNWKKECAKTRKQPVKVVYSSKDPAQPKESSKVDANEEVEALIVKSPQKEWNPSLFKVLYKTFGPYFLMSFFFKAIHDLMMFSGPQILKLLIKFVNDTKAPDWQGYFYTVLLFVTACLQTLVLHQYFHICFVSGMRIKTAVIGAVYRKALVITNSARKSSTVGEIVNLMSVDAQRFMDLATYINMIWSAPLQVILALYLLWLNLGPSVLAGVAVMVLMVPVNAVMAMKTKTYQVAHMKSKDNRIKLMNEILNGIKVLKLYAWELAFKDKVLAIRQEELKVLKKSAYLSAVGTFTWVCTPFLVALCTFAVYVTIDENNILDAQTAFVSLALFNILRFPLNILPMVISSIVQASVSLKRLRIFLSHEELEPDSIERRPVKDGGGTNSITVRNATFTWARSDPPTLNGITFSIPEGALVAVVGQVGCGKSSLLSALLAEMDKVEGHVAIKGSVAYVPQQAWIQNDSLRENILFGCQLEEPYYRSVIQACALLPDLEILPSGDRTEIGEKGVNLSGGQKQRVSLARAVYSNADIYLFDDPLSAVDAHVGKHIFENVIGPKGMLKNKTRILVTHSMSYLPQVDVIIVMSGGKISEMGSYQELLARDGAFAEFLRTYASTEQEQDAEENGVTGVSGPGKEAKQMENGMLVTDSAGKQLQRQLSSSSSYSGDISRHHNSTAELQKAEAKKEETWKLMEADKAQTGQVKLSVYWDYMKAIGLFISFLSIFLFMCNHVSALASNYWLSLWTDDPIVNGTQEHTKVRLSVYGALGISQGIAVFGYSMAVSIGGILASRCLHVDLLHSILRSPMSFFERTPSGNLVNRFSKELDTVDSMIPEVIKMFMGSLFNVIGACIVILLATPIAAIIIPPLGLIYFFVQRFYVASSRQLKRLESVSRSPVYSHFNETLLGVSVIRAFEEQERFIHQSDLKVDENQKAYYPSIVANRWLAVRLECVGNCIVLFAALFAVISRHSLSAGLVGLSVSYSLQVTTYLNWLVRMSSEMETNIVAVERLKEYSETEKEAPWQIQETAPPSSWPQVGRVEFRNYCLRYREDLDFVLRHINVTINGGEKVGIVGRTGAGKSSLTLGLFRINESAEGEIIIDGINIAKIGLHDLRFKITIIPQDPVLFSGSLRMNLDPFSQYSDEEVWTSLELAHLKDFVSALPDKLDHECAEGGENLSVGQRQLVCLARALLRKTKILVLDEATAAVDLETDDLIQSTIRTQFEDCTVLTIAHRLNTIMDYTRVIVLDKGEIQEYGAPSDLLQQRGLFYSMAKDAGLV
compound,measurement,setting,value
"COc1ccccc1N1CCN(CCN(C(=O)c2ccc(F)cc2)c2ccccn2)CC1 [MPPF, reference compound]",Percent Inhibition (%) of the fluorescent substrate,MRP1 (ABCC1); 20 uM,13.1%
same,Percent Inhibition (%) of the fluorescent substrate,MRP1 (ABCC1); 50 uM,19.9%
COc1ccccc1N1CCN(CCN(C(=O)C2CCC([18F])CC2)c2ccccn2)CC1 (stereo not shown) [^18F-FCWAY],Brain uptake (brain to plasma ratio) in comparison to wild type mice,P-gp [1],increased
same,Peak brain radioactivity uptake,"P-gp [2]; baseline, after bolus injection, healthy subjects",around 3 SUV
same,Change of non-displaceable binding potential (BPND) after tariquidar,"P-gp [2]; i.v. tariquidar treatment, n=8",changed insignificantly
same,Increase in mean distribution volume (VT) with tariquidar treatment,"P-gp [2]; tariquidar 2 or 4 mg/kg iv infusion, six brain regions, n=8",60–100%
same,Time of peak uptake in brain,[3]; with disulfiram administration,five to seven
same,Time of peak in brain after injection,[3]; without disulfiram,one to three
COc1ccccc1N1CCN(CCN(C(=O)C2CCC(F)CC2)c2ccccn2)CC1 (stereo not shown) [FCWAY],Percent Inhibition (%) of the fluorescent substrate,P-gp (ABCB1); 20 uM,0.8%
same,Percent Inhibition (%) of the fluorescent substrate,P-gp (ABCB1); 50 uM,4.0%
same,Substrate status for transporter (in vitro substrate inhibition),P-gp (ABCB1); P-gp overexpressing human cancer cells,weak substrate
same,Percent Inhibition (%) of the fluorescent substrate,MRP1 (ABCC1); 20 uM,3.1%
same,Percent Inhibition (%) of the fluorescent substrate,MRP1 (ABCC1); 50 uM,5.4%
same,Substrate status for transporter (in vitro substrate inhibition),MRP1 (ABCC1); MRP1 overexpressing human cancer cells,weak substrate
same,Percent Inhibition (%) of the fluorescent substrate,BCRP (ABCG2); 20 uM,6.8%
same,Percent Inhibition (%) of the fluorescent substrate,BCRP (ABCG2); 50 uM,8.6%
same,Substrate status for transporter (in vitro substrate inhibition),BCRP (ABCG2); BCRP overexpressing human cancer cells,weak substrate
O=C(O)[C@H]1CC[C@H]([18F])CC1 [^18F-FC],Estimated concentration in brain as percent of that of the parent radioligand,"P-gp [2]; during most of the scan, radiometabolite",2–3%
same,Concentration in brain compared to the total radioactivity,"P-gp [2]; estimated by compartmental modeling, radiometabolite",~ 5%
"CNC(=O)C(CCN1CCC(O)(c2ccc(Cl)cc2)CC1)(c1ccccc1)c1ccccc1 [dLop, desmethyl-loperamide, reference compound]",Percent Inhibition (%) of the fluorescent substrate,P-gp (ABCB1); 20 uM,10.0%
same,Percent Inhibition (%) of the fluorescent substrate,P-gp (ABCB1); 50 uM,25.0%
COc1ccccc1N1CCN(CCN(C(=O)C2CCC(C[18F])CC2)c2ccccn2)CC1 (stereo not shown) [^18F-Mefway],Increase of brain uptake after tariquidar pretreatment,P-gp [4],1.6 fold
